We go through four molecules from ChEMBL document CHEMBL1134466 (J Med Chem, 2001).

Data set [1] concerns Mus musculus. In words: Toxicity to bone marrow granulocyte/macrophage progenitors per femur at a dose of 100 mg/kg (ip). The class given is functional. In short, it runs like this:
(§1)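 Male B6D2F1 mice (5/group) given drug or vehicle ip, single dose or daily ×5. Femoral marrow harvested 24 h after the last dose and plated at 2 × 10^4 viable nucleated cells/mL in methylcellulose (0.8%) medium with 20% FBS and 10% pokeweed mitogen-stimulated spleen-conditioned medium. Cultured 7 days at 37 °C, 5% CO2; colonies >50 cells counted. Mean colonies given as % of control per femur, mean ± SEM.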

The subject of data set [2] is Mus musculus. In words: Toxicity to bone marrow granulocyte/macrophage progenitors per femur at a dose of 50 mg/kg (ip). The class given is functional. Summed up: as §1
Data set [3] concerns Mus musculus. In words: Antitumor activity against B16 murine melanoma at a dose of 5 mg/kg (ip) measured as 60-day survivors (% LTS). The class given is functional. In short, it runs like this: (§2)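 Female B6D2F1 mice given 0.2 mL fresh B16 tumor brei ip (day 0), from sc-grown B16 in the same strain. Randomized 10/group and dosed ip on days 1-5 in 0.2 mL 1:2:7 Cremophor:ethanol:saline, freshly made. Mice monitored daily and weighed twice weekly; weight change taken on day 8. T/C = 100% × MST treated/control. 60-day survivors counted as long-term and excluded from MST.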

In data set [4] the test system is Mus musculus. In words: Antitumor activity against B16 murine melanoma at a dose of 50 mg/kg (ip) measured as percent weight change on day 8. The class given is functional. In short, it runs like this: as §2
The subject of data set [5] is Mus musculus. In words: Antitumor activity against B16 murine melanoma at a dose of 5 mg/kg (ip) measured as increased life span (% T/C). It is filed as functional. In short, it runs like this:
as §2

In data set [6] the test system is Mus musculus. In words: (§3) Toxicity to bone marrow granulocyte/macrophage progenitors per femur at a dose of 150 mg/kg (ip). It is filed as organism-based. Further details: dose 150 mg/kg. The conditions noted are these: in vivo. Summed up: as §1
For data set [7], the system named is Mus musculus. In words: (§4) Toxicity to bone marrow granulocyte/macrophage progenitors per femur at a dose of 200 mg/kg (ip). It is filed as organism-based. Further details: dose 200 mg/kg. The conditions noted are these: in vivo. Summed up: as §1
For data set [8], the system named is Mus musculus. In words: Antitumor activity in MX-1 Xenograft Model at a dose of 25 mg/kg (ip) measured as percent growth inhibition. It is filed as functional. The conditions noted are these: read-out: GI. Summed up: (§5)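 Nude mice implanted sc by trocar in right foreflank with 1-2 mm3 MX-1 fragments. At ca. 5 × 5 mm (~10 days), pair-matched into groups of 10. Dosed ip days 1-5 in 0.2 mL 1:2:7 Cremophor:ethanol:saline. Weights and caliper measurements taken twice weekly; weight change on day 8. GI = 100% × (1 − tumor weight treated/control). Partial shrinkage = final tumor weight below day-1 weight; complete = tumor gone.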

In data set [9] the test system is Mus musculus. In words: Antitumor activity against B16 murine melanoma at a dose of 50 mg/kg (ip) measured as 60-day survivors (% LTS). It is filed as functional. In short, it runs like this:
as §2

The subject of data set [10] is Mus musculus. In words: Antitumor activity against B16 murine melanoma at a dose of 7.5 mg/kg (ip) measured as 60-day survivors (% LTS). It is filed as functional. Summed up: as §2
Data set [11] concerns Mus musculus. In words: Antitumor activity against B16 murine melanoma at a dose of 7.5 mg/kg (ip) measured as percent weight change on day 8. It is filed as functional. In short, it runs like this:
as §2

The test system of data set [12] is Mus musculus. In words: Antitumor activity against B16 murine melanoma at a dose of 50 mg/kg (ip) measured as increased life span (% T/C). The class given is functional. In short, it runs like this: as §2
The test system of data set [13] is Mus musculus. In words: Antitumor activity against B16 murine melanoma at a dose of 7.5 mg/kg (ip) measured as increased life span (% T/C). It is filed as functional. In short, it runs like this: as §2
In data set [14] the test system is Mus musculus. In words: Antitumor activity in MX-1 Xenograft Model at a dose of 50 mg/kg (ip) measured as percent weight change on day 8. The class given is functional. In short, it runs like this:
as §5

The subject of data set [15] is Mus musculus. In words: Antitumor activity in MX-1 Xenograft Model at a dose of 25 mg/kg (ip) measured as number of mice with partial tumor regression. It is filed as functional. Summed up: as §5
Data set [16] relates to Mus musculus. In words: Antitumor activity in MX-1 Xenograft Model at a dose of 25 mg/kg (ip) measured as number of mice with complete tumor regression. The class given is functional. Summed up:
as §5

For data set [17], the system named is Mus musculus. The data set is described as §3. It is filed as functional. Summed up: as §1
Data set [18] has as its system Mus musculus. The description is as §4. It is filed as functional. In short, it runs like this: as §1
The test system of data set [19] is Mus musculus. In words: Antitumor activity in MX-1 Xenograft Model at a dose of 50 mg/kg (ip) measured as percent growth inhibition. Particulars: read-out: GI. The class given is functional. Summed up:
as §5

Data set [20] has as its system Mus musculus. In words: Antitumor activity against B16 murine melanoma at a dose of 100 mg/kg (ip) measured as 60-day survivors (% LTS). It is filed as functional. In short, it runs like this:
as §2

Data set [21] relates to Mus musculus. In words: Antitumor activity against B16 murine melanoma at a dose of 100 mg/kg (ip) measured as percent weight change on day 8. It is filed as functional. In short, it runs like this: as §2
In data set [22] the test system is Mus musculus. In words: Antitumor activity against B16 murine melanoma at a dose of 100 mg/kg (ip) measured as increased life span (% T/C). The class given is functional. Summed up:
as §2

Data set [23] relates to Mus musculus. In words: Antitumor activity in MX-1 Xenograft Model at a dose of 50 mg/kg (ip) measured as number of mice with partial tumor regression. The class given is functional. Summed up:
as §5

Data set [24] relates to Mus musculus. In words: Antitumor activity in MX-1 Xenograft Model at a dose of 50 mg/kg (ip) measured as number of mice with complete tumor regression. It is filed as functional. Summed up:
as §5

Broadly, the T/C is the result in the treated group divided by that in the control group, in per cent. As to `O=[N+]([O-])c1ccc(COP(=O)(N(CCBr)CCBr)N(CCBr)CCBr)s1`, the figures for the Control in the data set on Mus musculus [1] and with Mus musculus [2] were 64% and 93%, respectively. In addition, the LTS in the data set on Mus musculus [3] was 0%. The molecule also returned a Weight change with Mus musculus [4] of 10%. Also, the T/C in the data set on Mus musculus [5] is recorded as 185%.
Take `O=[N+]([O-])c1ccc(COP(=O)(N(CCCl)CCCl)N(CCCl)CCCl)s1`: the Control with Mus musculus [6] came to 106%; with Mus musculus [7] it was 81%. Besides, in the data set on Mus musculus [8], the inhibition in vivo at 25 mg/kg is greater than 99%. The LTS in the data set on Mus musculus [9] was found to be 0%; in the data set on Mus musculus [10] it was 20%. Besides, the Weight change is on record as 8% with Mus musculus [4], 10% with Mus musculus [11] and 1% in the data set on Mus musculus [14]. The T/C in the data set with Mus musculus [12] is listed as 166%; in the data set on Mus musculus [13], 248%. The molecule further came in with a No. partial in the data set on Mus musculus [15] of 10. The No. total in the data set on Mus musculus [16] came to 0.
Turning to `O=[N+]([O-])c1ccc(COP(=O)(N(CCCl)CCCl)N(CCCl)CCCl)o1`, the values for the Control in the data set with Mus musculus [1], in the data set with Mus musculus [17] and in the data set on Mus musculus [18] were 100%, 104% and 26%, respectively. For the same molecule, in the data set with Mus musculus [19], the inhibition in vivo at 50 mg/kg came to 99%. In the data set on Mus musculus [20], the LTS is listed as 10%. Moreover, the Weight change with Mus musculus [21] was found to be 6%; with Mus musculus [14], 2%. This molecule had a T/C in the data set on Mus musculus [22] of 172%. In the data set with Mus musculus [23], this molecule gave a No. partial of 7. Besides, in the data set on Mus musculus [24], the No. total was 0.
Turning to `O=[N+]([O-])c1ccc(COP(=O)(N(CCBr)CCBr)N(CCBr)CCBr)o1`, the Control stood at 32% with Mus musculus [1], 23% in the data set on Mus musculus [17] and 102% with Mus musculus [2]. In the data set on Mus musculus [19], the inhibition in vivo at 50 mg/kg is greater than 99%. Moreover, in the data set on Mus musculus [9], the LTS was 0%. The Weight change in the data set on Mus musculus [4] and in the data set on Mus musculus [14] was 11% throughout. In the data set with Mus musculus [12], this molecule yielded a T/C of 202%. In addition, the No. partial with Mus musculus [23] was found to be 6. The molecule also returned a No. total with Mus musculus [24] of 4.
